Values after ≈ are worked out from the molar mass of the structure shown. Active and inactive are the calls of the source. The rule behind the calls is not given here.
Legend:
Schistosoma japonicum [1] = assay: Antischistosomal activity against Schistosoma japonicum infected in mouse at 25 mg/kg/day, po treated for 5 days measured after day 8 post last dose by ELISA; format: functional, organism-based
Summary of the method: (§1)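 Male mice (20–22 g) infected via abdominal skin with 120–140 S. japonicum cercariae. From day 35 post-infection, dosed orally once daily for 5 days. Venous blood then clotted and centrifuged 15 min at 3500 rpm. Serum tested by triple dot ELISA and scored by spot colour: brown +++, yellow ++, slight yellow +, colourless –. DMSO blank.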

Schistosoma japonicum [2] = assay: Antischistosomal activity against Schistosoma japonicum infected in mouse at 50 mg/kg/day, po treated for 5 days measured after day 4 post last dose by ELISA; format: functional, organism-based; summary of the method: as §1
Schistosoma japonicum [3] = assay: Antischistosomal activity against Schistosoma japonicum infected in mouse at 50 mg/kg/day, po treated for 5 days measured after day 2 post last dose by ELISA; format: functional, organism-based; summary of the method: as §1
Schistosoma japonicum [4] = assay: Antischistosomal activity against Schistosoma japonicum infected in mouse at 25 mg/kg/day, po treated for 5 days measured after day 4 post last dose by ELISA; format: functional, organism-based; summary of the method: as §1
[5] = Lipid/water partition coefficient, log P of the compound; format: physicochemical
Schistosoma japonicum [6] = assay: Antischistosomal activity against Schistosoma japonicum infected in mouse at 50 mg/kg/day, po treated for 5 days measured after day 7 post last dose by ELISA; format: functional, organism-based; summary of the method: as §1
Schistosoma japonicum [7] = assay: Antischistosomal activity against Schistosoma japonicum infected in mouse at 25 mg/kg/day, po treated for 5 days measured after day 7 post last dose by ELISA; format: functional, organism-based; summary of the method: as §1
Schistosoma japonicum [8] = assay: Antischistosomal activity against Schistosoma japonicum infected in mouse at 50 mg/kg/day, po treated for 5 days measured after day 6 post last dose by ELISA; format: functional, organism-based; summary of the method: as §1
Schistosoma japonicum [9] = assay: Antischistosomal activity against Schistosoma japonicum infected in mouse at 25 mg/kg/day, po treated for 5 days measured after day 6 post last dose by ELISA; format: functional, organism-based; summary of the method: as §1
Schistosoma japonicum [10] = assay: Antischistosomal activity against Schistosoma japonicum infected in mouse at 25 mg/kg/day, po treated for 5 days measured after day 3 post last dose by ELISA; format: functional, organism-based; summary of the method: as §1
Schistosoma japonicum [11] = assay: Antischistosomal activity against Schistosoma japonicum infected in mouse at 50 mg/kg/day, po treated for 5 days measured after day 3 post last dose by ELISA; format: functional, organism-based; summary of the method: as §1
Schistosoma japonicum [12] = assay: Antischistosomal activity against Schistosoma japonicum infected in mouse at 50 mg/kg/day, po treated for 5 days measured after day 8 post last dose by ELISA; format: functional, organism-based; summary of the method: as §1
Schistosoma japonicum [13] = assay: Antischistosomal activity against Schistosoma japonicum imago derived from infected mouse assessed as reduction in imago viability after 72 hrs; format: functional, organism-based
Summary of the method: (§2)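 Worms perfused with cold heparinised HBSS from mice infected percutaneously with S. japonicum cercariae: larvae at 15 days post-infection (260–280 cercariae), adults at 35 days (120–140 cercariae). Five male and female worms per well in 10% calf serum RPMI 1640 with penicillin, streptomycin and amphotericin B. Preincubated 4 h at 37 °C, 5% CO2, then compounds added and viability recorded over 72 h. IC50 taken at 50% survival. DMSO blank.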

Schistosoma japonicum [14] = assay: Antischistosomal activity against Schistosoma japonicum infected in mouse at 25 mg/kg/day, po treated for 5 days measured after day 5 post last dose by ELISA; format: functional, organism-based; summary of the method: as §1
Schistosoma japonicum [15] = assay: Antischistosomal activity against Schistosoma japonicum infected in mouse at 50 mg/kg/day, po treated for 5 days measured after day 1 post last dose by ELISA; format: functional, organism-based; summary of the method: as §1
Schistosoma japonicum [16] = assay: Antischistosomal activity against Schistosoma japonicum infected in mouse at 50 mg/kg/day, po treated for 5 days measured after day 5 post last dose by ELISA; format: functional, organism-based; summary of the method: as §1
Schistosoma japonicum [17] = assay: Antischistosomal activity against Schistosoma japonicum larva derived from infected mouse assessed as reduction in larva viability after 72 hrs; format: functional, organism-based; summary of the method: as §2
Schistosoma japonicum [18] = assay: Antischistosomal activity against Schistosoma japonicum infected in mouse at 50 mg/kg/day, po treated for 5 days measured after day 9 post last dose by ELISA; format: functional, organism-based; summary of the method: as §1
Schistosoma japonicum [19] = assay: Antischistosomal activity against Schistosoma japonicum imago derived from infected mouse at 20 ug/ml after 72 hrs; format: functional, organism-based; summary of the method: as §2
Schistosoma mansoni = assay: Antischistosomal activity against Schistosoma mansoni imago derived from infected mouse at 20 ug/ml after 72 hrs; format: functional, organism-based
Schistosoma japonicum [20] = assay: Antischistosomal activity against Schistosoma japonicum infected in mouse at 25 mg/kg/day, po treated for 5 days measured after day 1 post last dose by ELISA; format: functional, organism-based; summary of the method: as §1
[21] = Acute toxicity in po dosed mouse infected with Schistosoma japonicum treated for 5 days; format: organism-based; details: in vivo
[22] = Dissociation constant, pKa of the compound; format: physicochemical
Schistosoma japonicum [23] = assay: Antischistosomal activity against Schistosoma japonicum infected in mouse at 25 mg/kg/day, po treated for 5 days measured after day 9 post last dose by ELISA; format: functional, organism-based; summary of the method: as §1
Schistosoma haematobium = assay: Antischistosomal activity against Schistosoma haematobium imago derived from infected mouse at 20 ug/ml after 72 hrs; format: functional, organism-based
Schistosoma japonicum [24] = assay: Antischistosomal activity against Schistosoma japonicum infected in mouse at 25 mg/kg/day, po treated for 5 days measured after day 2 post last dose by ELISA; format: functional, organism-based; summary of the method: as §1

Compound	logP [5]	IC50 (Schistosoma japonicum [13]) [µg/mL]	pKa [22]	Activity (Schistosoma japonicum [1])	Activity (Schistosoma japonicum [4])	Activity (Schistosoma japonicum [7])	Activity (Schistosoma japonicum [9])	Activity (Schistosoma japonicum [10])	Activity (Schistosoma japonicum [14])	Activity (Schistosoma japonicum [15])	IC50 (Schistosoma japonicum [17]) [µg/mL]	Activity (Schistosoma japonicum [20])	LD50 at 120 h [21] [mg/kg]	Activity (Schistosoma japonicum [23])	Activity (Schistosoma japonicum [24])	also measured
O=[N+]([O-])c1ccc(Nc2ccc(NC(=S)Oc3ccc(O)cc3)cc2)cc1	4.54	8.05 (≈ 21.1 µM)	9.22	inactive	Active	Active	Active	Active	Active	Active	6.42 (≈ 16.8 µM)	Active	280	inactive	Active	Activity (Schistosoma japonicum [2]): Active; Activity (Schistosoma japonicum [3]): Active; Activity (Schistosoma japonicum [6]): inactive; Activity (Schistosoma japonicum [8]): inactive; Activity (Schistosoma japonicum [11]): Active; Activity (Schistosoma japonicum [12]): inactive; Activity (Schistosoma japonicum [16]): Active; Activity (Schistosoma japonicum [18]): inactive; Activity (Schistosoma japonicum [19]): Active; Activity (Schistosoma mansoni): inactive; Activity (Schistosoma haematobium): inactive
O=[N+]([O-])c1ccc(Oc2ccc(NC(=S)Oc3ccc(O)cc3)cc2)cc1	5.01	8.02 (≈ 21 µM)	9.23	inactive	Active	Active	Active	Active	Active	Active	6.38 (≈ 16.7 µM)	Active	275	inactive	Active	Activity (Schistosoma japonicum [2]): Active; Activity (Schistosoma japonicum [3]): Active; Activity (Schistosoma japonicum [6]): inactive; Activity (Schistosoma japonicum [8]): inactive; Activity (Schistosoma japonicum [11]): Active; Activity (Schistosoma japonicum [12]): inactive; Activity (Schistosoma japonicum [16]): Active; Activity (Schistosoma japonicum [18]): inactive; Activity (Schistosoma japonicum [19]): Active; Activity (Schistosoma mansoni): inactive; Activity (Schistosoma haematobium): inactive
O=[N+]([O-])c1ccc(Nc2ccc(NC(=S)Oc3ccccc3)cc2)cc1	–	8.21 (≈ 22.5 µM)	–	Active	Active	Active	Active	Active	Active	Active	6.53 (≈ 17.9 µM)	Active	310	Active	Active	–
CC(=O)Nc1ccc(OC(=S)Nc2ccc(Sc3ccc([N+](=O)[O-])cc3)cc2)cc1	5.06	31.2 (≈ 71 µM)	8.99	–	–	–	–	–	–	–	16.7 (≈ 37.9 µM)	–	–	–	–	–
Oc1ccc(OC(=S)Nc2ccc(Nc3ccc(C(F)(F)F)cc3)cc2)cc1	6.04	6.68 (≈ 16.5 µM)	9.23	inactive	Active	inactive	inactive	Active	Active	Active	5.43 (≈ 13.4 µM)	Active	> 500	inactive	Active	Activity (Schistosoma japonicum [2]): inactive; Activity (Schistosoma japonicum [3]): Active; Activity (Schistosoma japonicum [6]): inactive; Activity (Schistosoma japonicum [8]): inactive; Activity (Schistosoma japonicum [11]): Active; Activity (Schistosoma japonicum [12]): inactive; Activity (Schistosoma japonicum [16]): inactive; Activity (Schistosoma japonicum [18]): inactive; Activity (Schistosoma japonicum [19]): Active; Activity (Schistosoma mansoni): inactive; Activity (Schistosoma haematobium): inactive
Oc1ccc(OC(=S)Nc2ccc(Sc3ccc(C(Cl)(Cl)Cl)cc3)cc2)cc1	7.43	37.3 (≈ 79.2 µM)	9.22	–	–	–	–	–	–	–	21.1 (≈ 44.8 µM)	–	–	–	–	–
Oc1ccc(OC(=S)Nc2ccc(Oc3ccc(C(Cl)(Cl)Cl)cc3)cc2)cc1	6.84	13.5 (≈ 29.8 µM)	9.24	inactive	Active	inactive	Active	Active	Active	Active	7.98 (≈ 17.5 µM)	Active	> 500	inactive	Active	Activity (Schistosoma japonicum [2]): Active; Activity (Schistosoma japonicum [3]): Active; Activity (Schistosoma japonicum [6]): Active; Activity (Schistosoma japonicum [8]): Active; Activity (Schistosoma japonicum [11]): Active; Activity (Schistosoma japonicum [12]): Active; Activity (Schistosoma japonicum [18]): Active; Activity (Schistosoma japonicum [19]): Active; Activity (Schistosoma mansoni): inactive; Activity (Schistosoma haematobium): inactive
Oc1ccc(OC(=S)Nc2ccc(Nc3ccc(C(Cl)(Cl)Cl)cc3)cc2)cc1	6.79	12.4 (≈ 27.3 µM)	9.23	Active	Active	Active	Active	Active	–	inactive	7.35 (≈ 16.2 µM)	Active	> 500	Active	Active	Activity (Schistosoma japonicum [19]): Active; Activity (Schistosoma mansoni): inactive; Activity (Schistosoma haematobium): inactive
O=C(C1CCCCC1)N1CC(=O)N2CCc3ccccc3C2C1 (configuration not stated) [PRAZIQUANTEL]	–	7.98 (≈ 25.5 µM)	–	inactive	Active	inactive	Active	Active	Active	Active	6.33 (≈ 20.3 µM)	Active	> 500	inactive	Active	Activity (Schistosoma japonicum [2]): Active; Activity (Schistosoma japonicum [3]): Active; Activity (Schistosoma japonicum [6]): inactive; Activity (Schistosoma japonicum [8]): Active; Activity (Schistosoma japonicum [11]): Active; Activity (Schistosoma japonicum [12]): inactive; Activity (Schistosoma japonicum [16]): Active; Activity (Schistosoma japonicum [18]): inactive
O=[N+]([O-])c1ccc(Sc2ccc(NC(=S)Oc3ccc(O)cc3)cc2)cc1	5.25	30.5 (≈ 76.6 µM)	9.21	–	–	–	–	–	–	–	15.7 (≈ 39.3 µM)	–	–	–	–	–

Further lines, with some results ahead:

logP [5]	IC50 (Schistosoma japonicum [13]) [µg/mL]	pKa [22]	Compound	Activity (Schistosoma japonicum [1])	Activity (Schistosoma japonicum [4])	Activity (Schistosoma japonicum [7])	Activity (Schistosoma japonicum [9])	Activity (Schistosoma japonicum [10])	Activity (Schistosoma japonicum [14])	Activity (Schistosoma japonicum [15])	IC50 (Schistosoma japonicum [17]) [µg/mL]	Activity (Schistosoma japonicum [20])	LD50 at 120 h [21] [mg/kg]	Activity (Schistosoma japonicum [23])	Activity (Schistosoma japonicum [24])	also measured
4.81	14.1 (≈ 33.3 µM)	9.04	CC(=O)Nc1ccc(OC(=S)Nc2ccc(Oc3ccc([N+](=O)[O-])cc3)cc2)cc1	–	–	–	–	–	–	–	8.24 (≈ 19.5 µM)	–	–	–	–	–
5.96	33.7 (≈ 72.8 µM)	9.02	CC(=O)Nc1ccc(OC(=S)Nc2ccc(Sc3ccc(C(F)(F)F)cc3)cc2)cc1	–	–	–	–	–	–	–	19 (≈ 41.1 µM)	–	–	–	–	–
6.71	40.4 (≈ 78.9 µM)	9.01	CC(=O)Nc1ccc(OC(=S)Nc2ccc(Sc3ccc(C(Cl)(Cl)Cl)cc3)cc2)cc1	–	–	–	–	–	–	–	23.5 (≈ 46 µM)	–	–	–	–	–
6.66	31.9 (≈ 75.6 µM)	9.22	Oc1ccc(OC(=S)Nc2ccc(Sc3ccc(C(F)(F)F)cc3)cc2)cc1	–	–	–	–	–	–	–	16.6 (≈ 39.3 µM)	–	–	–	–	–
5.41	17.3 (≈ 38.7 µM)	9.03	CC(=O)Nc1ccc(OC(=S)Nc2ccc(Oc3ccc(C(F)(F)F)cc3)cc2)cc1	–	–	–	–	–	–	–	10.4 (≈ 23.2 µM)	–	–	–	–	–
6.07	20.1 (≈ 40.6 µM)	9.01	CC(=O)Nc1ccc(OC(=S)Nc2ccc(Nc3ccc(C(Cl)(Cl)Cl)cc3)cc2)cc1	–	–	–	–	–	–	–	11.6 (≈ 23.4 µM)	–	–	–	–	–
6.16	18.3 (≈ 36.9 µM)	9.02	CC(=O)Nc1ccc(OC(=S)Nc2ccc(Oc3ccc(C(Cl)(Cl)Cl)cc3)cc2)cc1	–	–	–	–	–	–	–	10.2 (≈ 20.6 µM)	–	–	–	–	–
4.32	15.2 (≈ 36 µM)	9.04	CC(=O)Nc1ccc(OC(=S)Nc2ccc(Nc3ccc([N+](=O)[O-])cc3)cc2)cc1	–	–	–	–	–	–	–	8.22 (≈ 19.5 µM)	–	–	–	–	–
5.32	20 (≈ 44.9 µM)	9.05	CC(=O)Nc1ccc(OC(=S)Nc2ccc(Nc3ccc(C(F)(F)F)cc3)cc2)cc1	–	–	–	–	–	–	–	11.2 (≈ 25.1 µM)	–	–	–	–	–

— ChEMBL document CHEMBL4257483, “Design, synthesis and bioactivities of phenithionate analogues or derivatives for anti-schistosomiasis” (Medchemcomm, 2018)
